From PubChem
This is one part of a sample in which hits are shown more often than they occur.
CHOP inhibitor = CHOP inhibition in unfolded protein response; CHO-K1 CHOP-promoter luciferase, tunicamycin-induced, 15-18 h; inhibition, % at 10 µM; actives 3.8% (n = 220,000); AID 2732;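 active = compounds that reduced the stress-induced luciferase reporter signal by more than about 70% of percent inhibition, limit read from the data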;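 note: 0% = tunicamycin plus vehicle and 100% = wells without tunicamycin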
UPR CHOP act = activators of apoptotic arm of unfolded protein response (CHOP). CHO-CHOP luciferase reporter, UPR activation, luminescence; percent of tunicamycin response over DMSO baseline. activation, % at 10 µM. actives 0.34% (n = 330,000);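 active = at 10 µM dose, activation of 40% or more, normalized to positive control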;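 note: 100% = tunicamycin at 10 µg/mL and 0% = DMSO alone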
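System: CHO CHOP reporter cells. Amount: 500 cells per well. Buffer or medium: F12 medium, 10% FBS. Compound dosing: one dose, 10 µM in 0.5% DMSO. Incubation: 6 h compound exposure at 37 °C after overnight seeding. Technique: Steady-Glo luciferase luminescence. Benchmarks: tunicamycin and DMSO controls.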
FXN GAA850 act = frataxin GAA850 promoter activation. HEK293 lucGAA850 FXN promoter luciferase reporter, 24 h; percent of 10 µM SAHA response. activation, % at 6 µM. actives 0.56% (n = 360,000);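 active = activation above the average of all compounds screened plus 3 SD, cutoff fixed separately per campaign, cut at about 7.5% in these data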;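 note: 0% = DMSO wells and 100% = 10 µM SAHA wells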
UPR XBP1 act = adaptive UPR (XBP1) activation; CHO-XBP1 luciferase reporter, IRE1-XBP1 UPR activation, luminescence; percent of tunicamycin response, DMSO as zero; activation, % at 20 µM; actives 0.33% (n = 330,000); AID 463104;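 active = versus positive control, 20 µM dose yields 30% or more activation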;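 note: 100% = tunicamycin at 10 µg/mL and 0% = DMSO only wells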
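Assay system: IRE1-XBP1 luciferase reporter CHO line. Input: 1000 cells/well. Buffer or medium: F12 with 10% serum. Doses: 20 µM, 1% DMSO. Times: overnight seeding at 37 °C, 6 h compound treatment at 37 °C. Technique: Steady-Glo luciferase glow luminescence, 10 min after reagent addition.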
The depositor's hits bear a star; · = no result shown.

SMILES	CHOP inhibitor	UPR CHOP act	FXN GAA850 act	UPR XBP1 act
Cc1nc2c(OCc3cccc(Cl)c3)cccn2c1N(C)Cc1cccs1	·	·	-1.7	·
Cc1c(C(=O)NCc2ccc3c(c2)OCCO3)sc(=O)n1Cc1ccccc1F	·	·	-0.2	·
Cc1nc(SCC(=O)NC2CCCC2)c2oc3ccccc3c2n1	·	·	0.8	·
Cc1ccc2nc3ccc(N4CCCCCCC4)nn3c(=O)c2c1	-19.1	6.5	1.2	4.3
OC(COC(c1ccc(Cl)cc1)c1ccc(Cl)cc1)CN1CCN(c2ccccn2)CC1 (centres undefined)	91.3*	-2.0	0.9	-2.5
CCCCc1nc(N)c(C#N)c(-c2ccco2)c1CCC	76.6*	0.0	3.5	0.7
CCOC(=O)c1c(C)[nH]c(C(=O)COC(=O)C2(C)CC2(Cl)Cl)c1C (centres undefined)	80.6*	1.3	4.8	4.7
COc1ccc(CCNC(=O)c2cc(C(C)C)on2)cc1OC	-22.9	-0.6	1.0	-2.4
CCc1ccc(CCC(=O)N2CCN(S(=O)(=O)c3ccc(Br)cc3)CC2)cc1	·	·	-1.3	·
CCOc1ccc(-c2noc(-c3csc([C@@H]4C[C@H](O)[C@@H](CO)O4)n3)n2)cc1	·	·	2.0	·
CCCCN(C)c1c(C)nc2ccc(C(=O)NCCCn3ccnc3)cn12	·	·	0.0	·
Cc1sc2nc(CSc3nc4ccccc4s3)[nH]c(=O)c2c1C	76.8*	-0.7	·	1.3
CCCCCCC1CC(CC(=O)Nc2ccc([N+](=O)[O-])cc2)C(=O)O1 (centres undefined)	94.8*	0.6	-0.5	-2.6
CC(O)CC(=O)OC[C@]12CC[C@H]3[C@@](C)(CC[C@H]4C(C)(C)CCC[C@]34C)[C@@H]1CC(C1=CC(=O)OC1O)O2 (some centres undefined)	·	·	-11.5	·
CCOC(=O)c1c(CN2CCN(c3ccccc3)CC2)oc2ccc(O)cc12	81.0*	0.2	3.5	-2.8
COCCNC(=O)c1cnn2c1NC(c1ccco1)CC2C(F)(F)F (centres undefined)	-4.2	-2.1	0.9	-2.3
CC1CCc2c(C(=O)Oc3cccc(-n4cnnn4)c3)csc2C1 (centres undefined)	88.6*	-0.4	2.9	1.1
Cc1sc2nc(CSc3cccc(C(F)(F)F)c3)[nH]c(=O)c2c1C	72.7*	-1.4	3.5	-1.4
Cc1ccc(C(C)C)c(OCCCN(C)Cc2ccccc2)c1	75.5*	1.0	0.5	-1.4
CCOc1ccc(NC(=O)CNC(=O)Cc2ccccc2)cc1	·	-1.5	4.7	-3.3
N#Cc1c(NC(=O)CSc2ncn[nH]2)sc2c1CCCCC2	91.3*	-7.0	-13.6	-4.7
Cc1cc2c(s1)c1cnn(-c3ccccc3)c(=O)c1n2C	·	1.9	-0.6	-2.5
Oc1ccc(N=C/C=C/c2cccc(Br)c2)cc1-c1nc2ccccc2s1	-3.9	2.2	13.7*	-0.6
Cc1cc(C)nc(SCc2ccc(C(=O)NNC(=O)Nc3cccc(Cl)c3)cc2)n1	96.1*	·	0.6	·
COc1ccc(-c2csc(Nc3ccc(S(=O)(=O)Nc4cc(OC)nc(OC)n4)cc3)n2)cc1	88.8*	2.6	-0.6	0.4
SMILES	CHOP inhibitor	UPR CHOP act	FXN GAA850 act	UPR XBP1 act
O=C(CN1CCCc2ccccc21)Nc1ccc(F)cc1[N+](=O)[O-]	73.9*	1.5	2.0	-3.3
O=C(N/N=C/c1cccc(C(F)(F)F)c1)C1CCN(c2ncc(C(F)(F)F)cc2Cl)CC1	83.2*	-2.6	-0.9	21.4
COc1ccc(/C=C/C(=O)OCC(=O)Nc2cc3oc4ccccc4c3cc2OC)cc1	36.7	115.1*	·	162.5*
O=c1[nH]c(=O)c2nc3c4ccccc4c4ccccc4c3nc2[nH]1	77.6*	3.5	-2.6	1.7
O=C(Nc1ccc(F)c(Cl)c1)Nc1ccc(Cl)cn1	81.0*	0.8	0.9	-0.3
O=C(OC1CCN(c2ncc(C(F)(F)F)cc2Cl)CC1)c1ccc(Cl)cc1	-13.8	-1.0	-1.0	0.1
Cc1ccc(C)c(C(O)c2ncc(-c3cccc(F)c3)[nH]2)c1 (centres undefined)	·	·	-0.1	·
CCCCN1C(=O)/C(=C/C=C2\SCCN2C)SC1=S	-7.6	4.6	9.8*	4.1
Cc1n[nH]c(=S)c2nn(-c3ccccc3F)c(C)c12	9.0	·	2.1	·
Cc1cccc(N2CCN(C(=O)C3CCN(S(=O)(=O)c4cccc5nsnc45)CC3)CC2C)c1 (centres undefined)	83.4*	6.3	-2.1	0.6
O=C(CCCCn1c(=O)c2ccccc2n(CC(=O)Nc2cccc(F)c2)c1=O)NCc1ccco1	13.9	1.3	-3.5	-5.1
CCCC(=O)OC(C(=O)Nc1cc(C(F)(F)F)ccc1Cl)c1ccccc1 (centres undefined)	26.9	1.6	2.8	-0.9
CCc1c(C(=O)Nc2ccncc2)csc1C	70.8*	-1.8	-2.8	-0.6
Cc1ccc(-c2nn(-c3ccccc3)cc2C=C2SC(=S)N(CCS(=O)(=O)O)C2=O)cc1	·	·	1.6	·
CCOP(=O)(c1ccccc1)c1nc(-c2ccccc2C)oc1N1CCCCC1 (centres undefined)	91.3*	-1.1	·	-1.5
Cc1ccc(Cn2ccc(NC(=O)c3cc(CC(C)C)on3)n2)cc1	76.3*	-0.9	1.6	1.2
COC(=O)c1cc(N=Nc2sc(N)nc2C)cc(C(=O)OC)c1	80.2*	0.5	0.6	28.2
CC1CCCCC1NC(=O)C1CCC(CNS(=O)(=O)c2ccc3c(c2)C(C)(C)C(=O)N3C)CC1 (centres undefined)	·	·	1.5	·
CCOc1ccc(NC(=O)c2sc(NC(C)=O)c(C(=O)OC)c2C)cc1	73.1*	-1.0	-1.1	6.8
CCOc1ccc2[nH]c(=O)c(CN(Cc3cccs3)Cc3nnnn3C(C)(C)C)cc2c1	95.9*	0.3	-2.3	-1.1
O=C(NCC(=O)N1CCN(Cc2c(F)cccc2Cl)CC1)c1cccs1	·	·	-1.1	·
CC1(C(=O)NS(=O)(=O)C2CC2)CCN(C(=O)c2ccc(F)cc2Cl)C1 (centres undefined)	·	·	1.6	·
CCCS(=O)(=O)NC(=O)C1(C)CCCN(C(=O)c2c(OC)cccc2OC)C1 (centres undefined)	·	·	-0.3	·
Oc1ccc(NCc2ccccc2OCc2ccccc2F)cc1	85.2*	2.7	1.1	8.8
COc1cc2c(cc1OC)-c1cc(=Nc3c(C)cc(C)cc3C)n(C)c(=O)n1CC2	-11.8	·	·	·
COc1cc(C)ccc1OCCOc1c(Cl)cc(Cl)cc1Cl	42.6	2.7	0.0	0.7
